Measured values pooled from the literature.
Protocols differ between the studies behind these lines.
RPS6KA4 N-terminal kinase domain: Ribosomal protein S6 kinase alpha-4, N-terminal kinase domain (RPS6KA4, Homo sapiens, UniProt O75676)
RPS6KA4 C-terminal kinase domain: Ribosomal protein S6 kinase alpha-4, C-terminal kinase domain (RPS6KA4, Homo sapiens, UniProt O75676)
RPS6KA4: Ribosomal protein S6 kinase alpha-4 (RPS6KA4, Homo sapiens, UniProt O75676)

Compound | target | effect on | mode | technique | tested at | quantity | value
CN(C)c1nccc(-c2cnc3ncccn23)n1 | RPS6KA4 N-terminal kinase domain | binding |  | competition with immobilised ligand | 1 µM | remaining binding | 80%
Cc1nc(C2CCN(C(=O)c3ccc(OC(F)(F)F)cc3N)CC2)c2ncc(N3CCN(C)CC3)cc2n1 | RPS6KA4 N-terminal kinase domain | cell-free assay |  | competition with immobilised ligand | 1 µM | remaining binding | 100%
COc1cccc2c(NCc3ccccc3)nc(-n3c(N)nc4ccccc43)nc12 | RPS6KA4 N-terminal kinase domain | target engagement in cells | inhibitor | chemoproteomics | 20 mM | inhibition | 7.3%
C[C@@H]1CCN(c2nccc(-c3cnn4ncccc34)n2)C1 | RPS6KA4 N-terminal kinase domain | binding |  | competition with immobilised ligand | 1 µM | remaining binding | 60%
C[C@H](NC(=O)c1cnc2n1[C@](C)(Cc1ccc(C#N)cc1)C(=O)N2c1cc(Cl)c(F)c(Cl)c1)C(=O)NC1(c2ccccn2)CC1 | RPS6KA4 C-terminal kinase domain | cell-free assay |  | competition with immobilised ligand | 1 µM | remaining binding | 92%
O=C1NC(=O)c2cc(Nc3ccc(F)cc3)c(Nc3ccc(F)cc3)cc21 | RPS6KA4 | cell-free assay |  |  | 0.5 µM | remaining signal | 102%
CC/C(=N\NC(=O)NCc1cccc(O)c1)c1ccc(O)c(C)c1O | RPS6KA4 | enzyme activity | inhibitor |  | 0.1 µM | inhibition | 59.4%
O=C(Nc1cnn(-c2csc(C(=O)NC3COC3)c2)c1)Nc1ccccc1Cl | RPS6KA4 | enzyme activity | inhibitor |  | 5 µM | remaining activity | 90.7%
Cc1cc(NC(=O)c2cccc3cc(-c4cccc5[nH]nc(N)c45)ccc23)ccc1F | RPS6KA4 | enzyme activity | inhibitor |  | 0.1 µM | activity vs control | 103%
Cn1cncc1C1=CN(c2ncnc3[nH]cnc23)CCS1 | RPS6KA4 | enzyme activity | inhibitor | radiometric | 2 µM | inhibition | 75.5%
Nc1ncnc2occ(-c3ccc(NC(=O)Nc4cc(C(F)(F)F)ccc4F)cc3)c12 | RPS6KA4 C-terminal kinase domain | cell-free assay | inhibitor |  | 20 µM | remaining signal | 68%
C[C@@H]1CN(c2cc(-c3nn(C)c4ccc(OC5(C)CC5)cc34)ncn2)C[C@H](C)O1 | RPS6KA4 N-terminal kinase domain | cell-free assay |  | competition with immobilised ligand | 1 µM | remaining binding | 100%
N[C@@H]1CCN(c2nccc(-c3cnn4ncccc34)n2)C1 | RPS6KA4 N-terminal kinase domain | binding |  | competition with immobilised ligand | 1 µM | remaining binding | 100%
Cc1cc(C)c(-n2ccn3nc(-c4cccnc4)cc23)cc1NC(=O)c1cc(C#N)cc(S(F)(F)(F)(F)F)c1 | RPS6KA4 C-terminal kinase domain | cell-free assay |  | competition with immobilised ligand | 0.1 µM | remaining binding | 79.3%
COc1cc2ncnc(Nc3ccc(Oc4ccccc4)cc3C)c2cc1OC | RPS6KA4 | enzyme activity | inhibitor |  | 1 µM | inhibition | 1%
Cc1ccc(Nc2nccc(N(C)c3ccc4c(C)n(C)nc4c3)n2)cc1S(N)(=O)=O | RPS6KA4 | enzyme activity | inhibitor |  | 0.5 µM | remaining activity | 102%
CC(C)(C)c1nc(-c2cccc(NS(=O)(=O)c3c(F)cccc3F)c2F)c(-c2ccnc(N)n2)s1 | RPS6KA4 | enzyme activity | inhibitor | radiometric | 1 µM | remaining activity | 86%
CCS(=O)(=O)c1cc2cc(C[C@@](O)(CC(C)(C)c3ccc(F)cc3C(N)=O)C(F)(F)F)[nH]c2cn1 | RPS6KA4 N-terminal kinase domain | cell-free assay |  | competition with immobilised ligand | 1 µM | remaining binding | 78%
Cc1ccc(C(=O)NCc2ccsc2)cc1C#Cc1cn(C(C)C)c2ncnc(N)c12 | RPS6KA4 | enzyme activity | inhibitor |  | 1 µM | activity vs control | 107%
CC(C)c1ccc(NC(=O)c2cccs2)c(-c2nc3ccccc3[nH]c2=O)c1 | RPS6KA4 | enzyme activity | inhibitor |  | 1 µM | activity vs control | 96%
CO[C@H]1CC[C@H](CNc2ccc(S(=O)(=O)NC(=O)c3ccc(N4CCN(CC5=C(c6ccc(Cl)cc6)CC(C)(C)CC5)CC4)cc3Oc3cnc4[nH]ccc4c3)cc2[N+](=O)[O-])CC1 | RPS6KA4 N-terminal kinase domain | cell-free assay |  | competition with immobilised ligand | 1 µM | remaining binding | 95%
Cc1ccc(NC(=O)c2ccc(C)c(C(F)(F)F)c2)cc1C#Cc1nn(C2CCC(O)CC2)c2ncnc(N)c12 (stereo not shown) | RPS6KA4 | cell-free assay |  |  | 10 µM | remaining signal | 70%
